Our source for the folding enthalpy and Tm values is the array DNA melting data of Ke et al. (doi:10.1101/2024.01.08.574731).

Series [1] in a line: folding enthalpy; higher = less favourable; fluorescence melt of hairpins on a sequencing array, two-state fit. To be noted: sodium 0.088 M. In short, it runs like this:
(§1)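 To match UV melts, fitted temperatures were raised by 9.35 °C. These fits were bootstrapped two-state models that gave melting temperature and folding enthalpy, combined by inverse variance over four replicates. The input was normalised Cy3 fluorescence of library hairpins with annealed Cy3 and quencher oligos on a sequenced MiSeq flow cell, imaged in 50 mM Na-HEPES pH 8.0, 25 mM NaCl in 2.5 °C steps up to 60 °C.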

The nature of series [2]: melting temperature; fluorescence melt of hairpins on a sequencing array, two-state fit, raised by 9.35 °C to match UV melts. The settings on record: sodium 0.088 M. In short, it runs like this: as §1

On to GATCTGTCCCCAGATC ((((((....)))))), for which the folding enthalpy in series [1] was -37.5 kcal/mol. Further, the Tm in series [2] came out at 47.9 °C.
For GATCTGTCCGCAGATC ((((((....)))))), in that order: -43.6 kcal/mol and 52.9 °C.
As for GATCTGTCCTCAGATC ((((((....)))))), the folding enthalpy in series [1] was -46.8 kcal/mol. The Tm in series [2] stood at 51 °C.
The matching figures for GATCTGTCGCCAGATC ((((((....)))))): -37.6 kcal/mol and 50.1 °C.
The matching figures for GATCTGTCTTCAGATC ((((((....)))))): -38.7 kcal/mol and 51.4 °C.
The matching figures for GATCTGTGAGCAGATC ((((((....)))))): -40 kcal/mol and 55 °C.
As to GATCTGTGGCCAGATC ((((((....)))))), in series [1], the folding enthalpy was -33.9 kcal/mol. In addition, the Tm in series [2] was determined as 50.4 °C.
On to GATCTGTTATCAGATC ((((((....)))))), for which the folding enthalpy in series [1] was -39.8 kcal/mol. The Tm in series [2] is 50.7 °C.
GATCTGTTCTCAGATC ((((((....)))))): in series [1], the folding enthalpy is -41.3 kcal/mol. Also, the Tm in series [2] was determined as 51.5 °C.
Consider GATCTTAACTAAGATC ((((((....)))))), for which the folding enthalpy in series [1] is -32.5 kcal/mol. The Tm in series [2] turned out to be 44 °C.
For GATCTTAATAAAGATC ((((((....)))))), in that order: -28.5 kcal/mol and 40.9 °C.
The matching figures for GATCTTAATGAAGATC ((((((....)))))): -27.5 kcal/mol and 39.5 °C.
The matching figures for GATCTTAGCAAAGATC ((((((....)))))): -30.9 kcal/mol and 42.4 °C.
Turning to GATCTTAGCTAAGATC ((((((....)))))), in series [1], the folding enthalpy was -43.9 kcal/mol. For the same sequence, the Tm in series [2] is 48.5 °C.
Take GATCTTAGTCAAGATC ((((((....)))))): in series [1], the folding enthalpy was -31.4 kcal/mol. Also, in series [2], the Tm was 42.2 °C.
On to GATCTTATATAAGATC ((((((....)))))), for which the folding enthalpy in series [1] is -34.1 kcal/mol. In addition, the Tm in series [2] turned out to be 44.9 °C.
For GATCTTATCAAGATC ((((((...)))))), in that order: -29.7 kcal/mol and 46 °C.
For the sequence GATCTTATGAAAGATC ((((((....)))))), the folding enthalpy in series [1] was -30.6 kcal/mol. Moreover, the Tm in series [2] worked out at 40.6 °C.
With GATCTTCACGAAGATC ((((((....)))))), in series [1], the folding enthalpy is -40.1 kcal/mol. Further, the Tm in series [2] was 49.2 °C.
For GATCTTCACTAAGATC ((((((....)))))), in that order: -29.7 kcal/mol and 43.9 °C.
Regarding GATCTTCATAAGATC ((((((...)))))), the folding enthalpy in series [1] was -28.4 kcal/mol. Moreover, the Tm in series [2] was 43.4 °C.
For GATCTTCATGAAGATC ((((((....)))))), in that order: -43.4 kcal/mol and 51.1 °C.
For GATCTTCCCGAAGATC ((((((....)))))), in that order: -40.8 kcal/mol and 49.4 °C.
The matching figures for GATCTTCCGGAAGATC ((((((....)))))): -55.2 kcal/mol and 53.1 °C.
As to GATCTTCGTTAAGATC ((((((....)))))), the folding enthalpy in series [1] is -32.2 kcal/mol. Moreover, the Tm in series [2] was found to be 43 °C.
The matching figures for GATCTTCTACAAGATC ((((((....)))))): -30.3 kcal/mol and 41.9 °C.
The matching figures for GATCTTCTATAAGATC ((((((....)))))): -30.3 kcal/mol and 43.5 °C.
Take GATCTTCTGTAAGATC ((((((....)))))): the folding enthalpy in series [1] is -34.7 kcal/mol. Besides, the Tm in series [2] was 43.1 °C.
For GATCTTCTTAAAGATC ((((((....)))))), the folding enthalpy in series [1] is -32.7 kcal/mol. Moreover, the Tm in series [2] came out at 46 °C.
With GATCTTCTTTAAGATC ((((((....)))))), the folding enthalpy in series [1] was -38 kcal/mol. In addition, in series [2], the Tm was determined as 43.3 °C.
For GATCTTGAACAAGATC ((((((....)))))), in that order: -34.8 kcal/mol and 49.2 °C.
The matching figures for GATCTTGACAAAGATC ((((((....)))))): -44 kcal/mol and 52.7 °C.
As for GATCTTGATGAAGATC ((((((....)))))), the folding enthalpy in series [1] was -23.4 kcal/mol. Further, the Tm in series [2] came out at 44.1 °C.
Regarding GATCTTGCATAAGATC ((((((....)))))), in series [1], the folding enthalpy was -39.9 kcal/mol. In addition, the Tm in series [2] stood at 50.9 °C.
The matching figures for GATCTTGCCAAGATC ((((((...)))))): -26.1 kcal/mol and 47.5 °C.
For GATCTTGCGTAAGATC ((((((....)))))), in that order: -39.6 kcal/mol and 43.6 °C.
On to GATCTTGCTAAAGATC ((((((....)))))), for which, in series [1], the folding enthalpy was -38.1 kcal/mol. Also, the Tm in series [2] turned out to be 53.2 °C.
